From ChEMBL document CHEMBL1138033, “S-alkylated homocysteine derivatives: new inhibitors of human betaine-homocysteine S-methyltransferase” (J Med Chem, 2006)

Tests used:
[1] = target: T1, Betaine--homocysteine S-methyltransferase 1 (Homo sapiens) (UniProt Q93088); test: Inhibition of human BHMT at 20 uM
T1 sequence (whole entry): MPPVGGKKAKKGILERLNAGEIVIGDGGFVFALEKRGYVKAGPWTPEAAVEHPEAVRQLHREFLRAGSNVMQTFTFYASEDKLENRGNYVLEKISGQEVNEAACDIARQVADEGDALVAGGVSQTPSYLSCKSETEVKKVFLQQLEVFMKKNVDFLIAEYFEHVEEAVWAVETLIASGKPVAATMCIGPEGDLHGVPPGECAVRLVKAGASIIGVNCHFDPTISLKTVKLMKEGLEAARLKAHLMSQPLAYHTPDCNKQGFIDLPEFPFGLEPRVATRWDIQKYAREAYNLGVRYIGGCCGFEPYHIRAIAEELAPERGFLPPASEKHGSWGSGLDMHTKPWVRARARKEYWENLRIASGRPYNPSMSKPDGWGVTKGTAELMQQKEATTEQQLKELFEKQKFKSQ
Method in brief: (§1)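 Recombinant human BHMT (0.2 µM) premixed with inhibitor, then 100 µM D,L-homocysteine and 250 µM N-methyl-¹⁴C-betaine (0.05 µCi) added; 50 mM K-phosphate pH 7.5, 10 mM β-mercaptoethanol, 37°C for 30 min. Radiolabel incorporation read against enzyme-free blanks; triplicates, percent relative to no-inhibitor control.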

[2] = target: T1, Betaine--homocysteine S-methyltransferase 1 (Homo sapiens); test: Inhibition of human BHMT at 1 uM; method in brief: as §1
[3] = target: T2, Betaine--homocysteine S-methyltransferase 1 (Homo sapiens, UniProt Q93088); test: Inhibition of human BHMT
T2 sequence (Q93088 whole entry): T1 sequence (whole entry)
Method in brief: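 Recombinant human BHMT (0.2 µM) mixed with inhibitor at ten concentrations, then 1 mM D,L-homocysteine and 2 mM betaine (¹⁴C-methyl labelled, 0.15 µCi) added in 50 mM K-phosphate pH 7.5 with 10 mM β-mercaptoethanol; 30 min at 37°C. Enzyme-free blanks subtracted. IC50 by nonlinear regression; points in duplicate, three independent assays.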

Row | SMILES | inhibition [1] | inhibition [2] | IC50 [3]
1 | NC(CCSCC(N)C(=O)O)C(=O)O (stereo not given) | 18.8% | – | –
2 | NC(CCSSCCC(N)C(=O)O)C(=O)O (stereo not given) | 0% | – | –
3 | NC(CC[S+]([O-])CC(N)C(=O)O)C(=O)O (stereo not given) | 9.5% | – | –
4 | N[C@@H](CSCCCCC(=O)O)C(=O)O | 0% | – | –
5 | NC(CCSCCCCCC(=O)O)C(=O)O (racemic) | 100% | 99.9% | 0.2 µM
6 | NC(CC[S+]([O-])CCCCC(=O)O)C(=O)O (racemic) | 97.3% | 67.8% | 5 µM
7 | NC(CCSCCCCP(=O)(O)O)C(=O)O (racemic) | 97.8% | 74% | 5.7 µM
8 | NC(CCSCCSCC(=O)O)C(=O)O (racemic) | 100% | 96.8% | 0.096 µM
9 | NC(CCSc1ccc(C(=O)O)cc1)C(=O)O (racemic) | 98.6% | 84.8% | 7 µM
10 | C=CCSCCC(N)C(=O)O (racemic) | 0% | – | –
11 | COC(=O)C(N)CCSCC(=O)NCP(=O)(O)O (racemic) | 0% | – | –
12 | CSCSCCC(N)C(=O)O (racemic) | 20.5% | – | –
13 | NC(CCS(=O)(=O)CCCCC(=O)O)C(=O)O (racemic) | 28.8% | – | –
14 | NC(CCSCC(=O)NCP(=O)(O)O)C(=O)O (racemic) | 8.8% | – | –
15 | NC(CCSCCCC(=O)O)C(=O)O (racemic) | 20.1% | – | –
16 | NC(CCSCCCCC(=O)O)C(=O)O (racemic) | 100% | 98.3% | –
17 | NC(CCSCCOCP(=O)(O)O)C(=O)O (racemic) | 25.5% | – | –
18 | NC(CCSCC[S+]([O-])CC(=O)O)C(=O)O (racemic) | 89.8% | 55.3% | –
19 | NC(CCSCc1ccc(CC(=O)O)cc1)C(=O)O (racemic) | 10.1% | – | –
20 | NC(CCSSCCC(=O)O)C(=O)O (racemic) | 30% | 0% | –
21 | NC(CCSc1cccc(C(=O)O)c1)C(=O)O (racemic) | 12.8% | – | –
22 | NC(CCSc1ccccc1C(=O)O)C(=O)O (racemic) | 42.5% | – | –
